ChEMBL document CHEMBL2157999, “Potent small molecule Hedgehog agonists induce VEGF expression in vitro” (Bioorg Med Chem, 2012)
Calls of active or inactive are those of the source. The rule behind the calls is not given here.

Experiments:
[1] = tested on: HUVEC; assay: Cytotoxicity against HUVEC up to 10 uM after 24 hrs by WST-1 assay; type: cell-based; details: human
Outline: (§1)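 HUVEC were seeded at 7500 cells/well and exposed to a compound concentration series (<0.5% DMSO) for 24 h. WST-1 was then added and incubated 24 h. Absorbance at 440 and 650 nm was read, and the absorbance difference was plotted against concentration.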

[2] = tested on: HUVEC; assay: Induction of HUVEC proliferation after 48 hrs by BrdU-incorporation assay; type: functional, cell-based; details: Homo sapiens
Outline: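 HUVEC were seeded at 5000 cells/well. After 24 h the medium was swapped for a compound dilution series (≤0.5% DMSO) and incubated 48 h. BrdU incorporation was read by chemiluminescent ELISA.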

[3] = target: Sonic hedgehog protein (Mus musculus, UniProt Q62226); assay: Activation of Shh pathway in mouse Shh-Light II cells assessed as induction of gli1 expression after 48 hrs by […] luminescence assay; type: functional, cell-based
Outline: (§2)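 Shh-Light II cells were given compounds from DMSO stocks (final DMSO 0.1%; top concentration 1000 nm) for 48 h, then PBS-washed and lysed. Gli reporter luminescence was measured by dual-luciferase and normalized to constitutive Renilla. EC50 came from a Hill-slope fit of RLU/s versus concentration. 2–4 independent experiments, each in technical triplicate.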

[4] = target: Sonic hedgehog protein (Homo sapiens) (UniProt Q15465); assay: Activation of Shh pathway in human foreskin fibroblasts assessed as increase in VEGF expression at 0.1 to 1 uM after 48 hrs by ELISA relative to control
Outline: (§3)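 Primary foreskin fibroblasts were plated in DMEM with 10% FBS for 24 h, washed free of nonadherent cells and reseeded at 14000 cells/well. After 72 h the medium was replaced with compound (0.1–1.0 µm range, <0.1% DMSO). Cells were held 48 h at 37 °C, 5% CO2. Three independent experiments.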

[5] = tested on: HUVEC; assay: Induction of angiogenesis in HUVEC assessed as formation of cell sprouts after 48 hrs by 3D spheroid angiogenesis assay; details: Homo sapiens
[6] = target: Sonic hedgehog protein (Homo sapiens) (UniProt Q15465); assay: Activation of Shh pathway in human foreskin fibroblasts assessed as induction of maximum VEGF expression at 0.5 uM after 48 hrs by ELISA relative to control; outline: as §3
[7] = tested on: HUVEC; assay: Cytotoxicity against HUVEC after 24 hrs by WST-1 assay; type: cell-based; details: Homo sapiens; outline: as §1
[8] = target: Sonic hedgehog protein (Homo sapiens) (UniProt Q15465); assay: Activation of Shh pathway in human foreskin fibroblasts assessed as increase in VEGF expression after 48 hrs by ELISA; outline: as §3
[9] = target: Sonic hedgehog protein (Mus musculus) (UniProt Q62226); assay: Activation of Shh pathway in mouse Shh-Light II cells assessed as induction of gli1 expression at 1 uM after 48 hrs by […] luminescence assay; type: functional, cell-based; outline: as §2
[10] = target: Sonic hedgehog protein (Homo sapiens) (UniProt Q15465); assay: Activation of Shh pathway in human foreskin fibroblasts assessed as induction of maximum VEGF expression at 1 uM after 48 hrs by ELISA relative to control; outline: as §3
[11] = Ratio of compound IC50 to SAG IC50 for HUVEC; type: ADME, cell-based; details: human, HUVEC cells; read-out: Ratio IC50

Sequence of Sonic hedgehog protein (Homo sapiens) (Q15465 24-197 limits assumed): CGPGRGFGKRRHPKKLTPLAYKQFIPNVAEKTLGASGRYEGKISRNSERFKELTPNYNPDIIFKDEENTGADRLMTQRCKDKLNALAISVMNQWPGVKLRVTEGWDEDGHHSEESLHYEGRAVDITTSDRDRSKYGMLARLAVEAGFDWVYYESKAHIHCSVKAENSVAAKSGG
Sequence of Sonic hedgehog protein (Q62226 25-198 limits assumed): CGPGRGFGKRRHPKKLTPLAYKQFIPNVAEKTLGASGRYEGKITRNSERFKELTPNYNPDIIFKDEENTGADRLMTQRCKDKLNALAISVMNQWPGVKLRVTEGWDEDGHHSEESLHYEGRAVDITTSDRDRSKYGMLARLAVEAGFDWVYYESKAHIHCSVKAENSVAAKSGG

SMILES | Activity [9] | Activity [2] | Activity [5] | also measured
CN[C@H]1CC[C@H](N(Cc2cccc(-c3ccncc3)c2)C(=O)c2sc3ccccc3c2Cl)CC1 |  | inactive | inactive | Activity [1]: Non-toxic; EC50 [3]: 8.8 nM; fold change (FC) [4]: 7; Activity [6]: 29.6 pg/mL; IC50 [7]: 22000 nM; Activity [8]: Dose-dependent effect
O=C(c1sc2cccc(Cl)c2c1Cl)N(Cc1cccc(-c2ccncc2)c1)C1CCNCC1 | inactive | inactive | inactive | 
CN[C@H]1CC[C@@H](N(Cc2cccc(-c3ccncc3)c2)C(=O)c2sc3cccc(Cl)c3c2Cl)CC1 |  | inactive | inactive | Activity [1]: Non-toxic; EC50 [3]: 7.6 nM
N#Cc1ccc(CN(C(=O)c2sc3cccc(Cl)c3c2Cl)C2CCNCC2)cc1 | inactive | inactive | inactive | 
CN[C@H]1CC[C@H](N(Cc2cccc(-c3ccncc3)c2)C(=O)c2sc3cc(Cl)ccc3c2Cl)CC1 | inactive | inactive | inactive | 
CN[C@H]1CC[C@H](N(Cc2cccc(-c3ccncc3)c2)C(=O)c2cc3ccccc3s2)CC1 | inactive | inactive | inactive | 
CC(=O)Nc1ccc(CN(C(=O)c2sc3cccc(Cl)c3c2Cl)C2CCNCC2)cc1 | inactive | inactive | inactive | 
CC(=O)Nc1ccc(CN(C(=O)c2oc3ccccc3c2C)C2CCNCC2)cc1 | inactive | inactive | inactive | 
CN[C@H]1CC[C@H](N(Cc2cccc(-c3ccncc3)c2)C(=O)c2ccc(-c3ccccc3)o2)CC1 |  | inactive | inactive | Activity [1]: Non-toxic; EC50 [3]: 53.8 nM
CN[C@H]1CC[C@H](N(Cc2cccc(-c3ccncc3)c2)C(=O)c2[nH]c3ccccc3c2Cl)CC1 |  | inactive | inactive | Activity [1]: Non-toxic; EC50 [3]: 118 nM
Cc1c(C(=O)N(Cc2ccco2)C2CCNCC2)oc2ccccc12 | inactive | inactive | inactive | 
CN[C@H]1CC[C@@H](N(Cc2cccc(-c3ccncc3)c2)C(=O)c2sc3ccccc3c2Cl)CC1 |  | inactive | inactive | Activity [1]: Non-toxic; EC50 [3]: 61.8 nM; Activity [10]: 23.8 pg/mL; fold change (FC) [4]: 7; Activity [8]: Dose-dependent effect
CN[C@H]1CC[C@H](N(Cc2ccncc2)C(=O)c2sc3ccccc3c2Cl)CC1 | inactive | inactive | inactive | 
CN[C@H]1CC[C@H](N(Cc2cccc(-c3ccncc3)c2)C(=O)c2sc3cccc(Cl)c3c2Cl)CC1 |  | inactive | inactive | Activity [1]: Non-toxic; EC50 [3]: 21.9 nM; Activity [10]: 32.4 pg/mL; fold change (FC) [4]: 7; selectivity ratio [11]: 10; IC50 [7]: 250000 nM; Activity [8]: Dose-dependent effect
CC(=O)Nc1ccc(CN(C(=O)c2sc3cc(F)ccc3c2Cl)C2CCNCC2)cc1 | inactive | inactive | inactive | 
CCOc1cc(C(=O)N(Cc2cccc(-c3ccncc3)c2)[C@H]2CC[C@H](NC)CC2)cc(OCC)c1OCC | inactive | inactive | inactive | 
O=C(c1sc2cc(F)ccc2c1Cl)N(Cc1cccc(-c2ccncc2)c1)C1CCNCC1 | inactive | inactive | inactive | 
CN[C@H]1CC[C@H](N(Cc2ccnc3ccccc23)C(=O)c2sc3ccccc3c2Cl)CC1 | inactive | inactive | inactive | 
CN[C@H]1CC[C@H](NCc2cccc(-c3ccncc3)c2)CC1 | inactive | inactive | inactive | 
CN[C@H]1CC[C@H](N(Cc2cccc(-c3ccncc3)c2)C(=O)c2oc3ccccc3c2C)CC1 | inactive | inactive | inactive | 
CN[C@H]1CC[C@H](N(Cc2cccc(-c3ccncc3)c2)C(=O)c2sc3cc(F)ccc3c2Cl)CC1 |  | inactive | inactive | Activity [1]: Non-toxic; EC50 [3]: 176 nM; Activity [10]: 32.2 pg/mL; fold change (FC) [4]: 7; Activity [8]: Dose-dependent effect

Continued, in another order:

Activity [9] | SMILES | Activity [2] | Activity [5] | also measured
inactive | O=C(c1sc2cc(F)ccc2c1Cl)N(Cc1ccco1)C1CCNCC1 | inactive | inactive | 
inactive | O=C(c1sc2ccccc2c1Cl)N(Cc1cccc(-c2ccncc2)c1)C1CCNCC1 | inactive | inactive | 
inactive | N#Cc1ccc(CN(C(=O)c2sc3cc(F)ccc3c2Cl)C2CCNCC2)cc1 | inactive | inactive | 
inactive | CC(=O)Nc1ccc(CN(C(=O)c2sc3ccccc3c2Cl)C2CCNCC2)cc1 | inactive | inactive | 
inactive | O=C(c1sc2ccccc2c1Cl)N(Cc1ccco1)C1CCNCC1 | inactive | inactive | 
inactive | Cc1c(C(=O)N(Cc2cccs2)C2CCNCC2)oc2ccccc12 | inactive | inactive | 
inactive | O=C(c1sc2ccccc2c1Cl)N(Cc1cccc(Br)c1)C1CCNCC1 | inactive | inactive | 
inactive | O=C(c1sc2ccccc2c1Cl)N(Cc1cccs1)C1CCNCC1 | inactive | inactive | 
inactive | O=C(c1sc2cccc(Cl)c2c1Cl)N(Cc1ccco1)C1CCNCC1 | inactive | inactive | 
inactive | N#Cc1ccc(CN(C(=O)c2sc3ccccc3c2Cl)C2CCNCC2)cc1 | inactive | inactive | 
inactive | O=C(c1sc2ccccc2c1Cl)N(Cc1ccnc2ccccc12)C1CCNCC1 | inactive | inactive | 
